This is a sample that favours compounds with a hit; in the whole collection about 3.5% have one here.
MrgX1 PAM – human MrgX1 positive allosteric modulation, primary screen; MrgX1-HEK293, Fluo-4 calcium flux, FDSS; stronger effect = higher value; B-score at 10 µM; AID 588675; actives 0.63% (n = 310,000);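 active = plate-corrected calcium response at least 3 library SD above typical, normal starting fluorescence, not activating the receptor alone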;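 note: compound read alongside a low EC10 to EC30 dose of BAM8-22 agonist; peak minus trough fluorescence over baseline measured at the second addition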
Target sequence (Q96LB2 whole entry, looked up): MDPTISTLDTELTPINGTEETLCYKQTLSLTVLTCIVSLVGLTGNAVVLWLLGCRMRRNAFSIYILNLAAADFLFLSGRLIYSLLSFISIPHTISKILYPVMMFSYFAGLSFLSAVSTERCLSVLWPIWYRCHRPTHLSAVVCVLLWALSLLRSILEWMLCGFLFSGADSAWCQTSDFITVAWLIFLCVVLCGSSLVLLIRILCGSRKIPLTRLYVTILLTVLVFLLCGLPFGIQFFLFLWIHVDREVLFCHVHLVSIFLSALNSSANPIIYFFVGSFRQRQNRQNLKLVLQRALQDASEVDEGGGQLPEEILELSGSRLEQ
MrgX1 antagonist – human MrgX1 receptor antagonism, primary screen | actives 1.3% (n = 310,000) | MRGX1-HEK293 calcium flux, Fluo-4, BAM8-22 antagonism; stronger effect = lower value | B-score at 10 µM | Q96LB2;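 active = calcium-response B-score plate-corrected more than 3 library SD below zero, starting fluorescence within 5 deviations, no agonist response on first addition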;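 note: peak minus trough fluorescence over baseline after final BAM8-22 challenge near maximal dose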
RGS4 inh – human RGS4 inhibition; P49798; actives 0.45% (n = 310,000); B-score at 10 µM; HEK293 M3R/RGS4 inducible, Fluo-4 calcium flux; stronger effect = higher value; triggered by carbachol at its EC20;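 active = B-score, a plate-corrected calcium signal, over three deviations above library mean, with baseline fluorescence within five deviations of library mean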;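 note: RGS4 expression induced by doxycycline in cells with stable M3 receptor; B-score is computed from the integrated fluorescence ratio over baseline after carbachol; higher B-score means a larger calcium signal and so more RGS4 inhibition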
Target sequence (P49798 whole entry, looked up): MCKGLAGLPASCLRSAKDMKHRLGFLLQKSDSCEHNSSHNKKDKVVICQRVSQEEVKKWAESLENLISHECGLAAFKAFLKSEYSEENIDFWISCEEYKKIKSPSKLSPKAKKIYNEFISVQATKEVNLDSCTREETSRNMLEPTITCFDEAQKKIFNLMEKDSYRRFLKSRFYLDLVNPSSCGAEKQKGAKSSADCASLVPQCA
MrgX1 ag – human MrgX1 receptor agonism, primary screen; MrgX1-HEK293 cells, Fluo-4 calcium fluorescence, agonist mode; stronger effect = higher value; B-score at 10 µM; actives 0.44% (n = 310,000);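 active = calcium response B-score plate-corrected fluorescence ratio at least 3 library SD, with starting fluorescence B-score inside 5 SD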
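System: HEK293 cells stably expressing human MrgX1 receptor; Dosing: test compound in the initial addition of three; Schedule: overnight plating, then 30 min 37 °C plus 30 min room-temperature dye loading; Detection: kinetic calcium dye fluorescence, Fluo-4 NW; Controls: per-plate positive and negative controls for Z′ factor.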
RGS4 act – potentiators or activators of RGS4 | B-score at 10 µM | AID 463111 | actives 0.92% (n = 310,000) | HEK293 M3R/inducible RGS4, carbachol calcium flux Fluo4; stronger effect = lower value;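 active = B-score of the integrated calcium signal more than 4 SD below the library mean, with starting fluorescence not abnormally high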;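 note: negative B-score means reduced calcium response which marks RGS4 activation or potentiation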
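Detection: kinetic calcium fluorescence imaging with Fluo4-AM dye, 2 µM / Material: HEK293 cells with stable M3R and inducible RGS4 / Schedule: recording 10 s baseline at 1 Hz, 100 s post-agonist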
RGS4 inh valid – RGS4 inhibitor validation. actives 65% (n = 1,700). calcium response, % at 10 µM. HEK293 M3R/RGS4, carbachol calcium Fluo-4 fluorescence; carbachol added at its EC20; 0 = buffer wells, 100 = carbachol control. shares compounds with RGS4 inh;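 active = duplicate-averaged calcium response above the buffer-only control mean plus 5 SD of those controls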;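 note: integrated fluorescence ratio F max minus min over baseline F0; higher response in RGS4-induced cells means RGS4 inhibition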
M3R Ca ctr – counter-screen for RGS4 inhibitors: effect in non-induced cells | actives 20% (n = 1,900) | HEK293 M3R non-induced, carbachol calcium Fluo-4; submaximal (EC20) carbachol stimulus; buffer wells 0%, carbachol control wells 100% | shares compounds with RGS4 inh | activity (percent), % at 10 µM; call rule not given here;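 note: RGS4 induction absent so cells express M3R without RGS4; higher means more calcium signal and flags a non-specific hit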
M3R basal Ca ctr – signal in non-induced cells without carbachol, RGS4 inhibitor counter-screen; shares compounds with RGS4 inh; HEK293 M3R/RGS4 non-induced, Fluo-4 calcium, no carbachol; normalised: buffer wells 0%, carbachol wells 100%; AID 493001; actives 22% (n = 1,900); calcium response (agonist-mode artifact), % at 10 µM;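 active = duplicate-averaged calcium rise in uninduced cells above buffer wells' mean plus 5 SD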
Numbers without * were called inactive; i = inactive; . = no result given.

SMILES	MrgX1 PAM	MrgX1 antagonist	RGS4 inh	MrgX1 ag	RGS4 act	RGS4 inh valid	M3R Ca ctr	M3R basal Ca ctr
O=C(Nc1nc(-c2ccc(-c3ccccc3)cc2)cs1)C1=COCCO1	i	i	i	i	i	.	i	i
COC(=O)c1c(C)cc(O)c(C=O)c1O	i	i	5.25*	i	i	26.5%*	i	i
CCOC(=O)C1CCN(C(c2cc3ccc(C)c(C)c3[nH]c2=O)c2nnnn2C2CCCCC2)CC1 (configuration not stated)	i	i	i	i	i	i	i	19.0%*
O=c1nc(N2CCCC2)nc(Nc2ccccc2)[nH]1	i	i	i	i	i	i	i	i
Cc1ccc(-c2ccnc3c(Br)c(C)nn23)cc1	i	i	i	i	i	i	i	i
C#CCOc1ccc(/C=C2/C(=O)NN(c3ccc(F)cc3)C2=O)cc1OC	i	i	i	i	i	.	30.0%*	i
COc1cc(C(=O)/C=C/c2cccnc2)ccc1O	i	i	11.3*	i	i	36.5%*	45.5%*	i
CC(=O)Nc1ccc(Nc2cc(C)nc3c(-c4ccc(Cl)cc4)cnn23)cc1	i	i	i	i	i	.	.	.
C=CCn1c(Cc2ccc(OC)cc2)nnc1SCC(=O)NCCc1ccccc1	i	i	i	i	i	.	.	.
CCCCCCOc1ccc(N2C(=O)CC(S/C(N)=N/N=C(\C)c3cccs3)C2=O)cc1 (configuration not stated)	i	i	7.5*	i	i	i	i	i
O=C(NNc1nc(=O)c2cccnc2s1)c1ccccc1O	i	i	5.17*	i	i	18.5%*	i	i
Cc1sc2nc3ccc(NCc4ccco4)nn3c(=O)c2c1C	i	i	8.31*	i	i	i	i	16.5%*
NC(=O)N/N=C/c1ccc(-n2nncc2-c2ccc(Cl)cc2)cc1	i	i	6.25*	i	i	20.0%*	41.0%*	i
COc1ccc(C(=O)NNC(=O)Cc2ccc(Cl)cc2)cc1	i	i	i	i	i	.	.	.
COc1cccc(N2[C@@H](CC(C)=O)c3ccc(/C=C/C(C)=O)cc3S2(=O)=O)c1	i	i	8.2*	i	i	31.5%*	54.5%*	i
COc1ccc(Nc2nnc(-c3ccccc3)c3ccccc23)cc1C(=O)N1CCCCC1	i	i	5*	i	i	148.0%*	88.0%*	i
N#CC1=C(N)Oc2c(O)cc3ccccc3c2C1c1ccsc1 (configuration not stated)	i	i	13.9*	i	i	39.5%*	33.0%*	i
O=C(N/N=C/c1cc(Cl)cc([N+](=O)[O-])c1O)NC12CC3CC(CC(C3)C1)C2	i	i	9.14*	i	i	11.5%*	i	i
CC1(C)CC[C@@]23CC[C@]4(C)[C@@](OC2=O)(C3C1)[C@H]1O[C@H]1C1[C@@]2(C)CC[C@H](O)C(C)(C)C2CC[C@]14C (some centres not stated)	i	i	i	i	i	.	.	.
C=CCN1C=C2C(=O)C(C)(OC(=O)c3ccc(OC)cc3)C(=O)C(c3ccco3)=C2C=C1CCCC (configuration not stated)	i	i	i	i	i	i	i	i
O=C(Cc1cccs1)N1CCC(c2nc3c(nnn3Cc3ccc(F)cc3)c(=O)[nH]2)CC1	i	i	i	i	i	i	i	i
Oc1c(-c2cc(-c3ccco3)[nH]n2)ccc2ccccc12	i	i	12.2*	i	i	30.5%*	31.0%*	i
CCOc1ccc(NC(=O)CSc2ccc(-c3cccnc3)nn2)cc1	i	i	i	i	i	.	.	.
Nc1c(C=C2C=CC(=O)C=C2)c(=O)nc2sc(CC(=O)N3CCCC3)nn12	i	i	i	i	i	.	.	.
C/C(=N\N=C(/N)SC1CC(=O)N(c2ccc(Cl)c(Cl)c2)C1=O)c1cccs1 (configuration not stated)	i	i	6.36*	i	i	5.5%*	i	i
SMILES	MrgX1 PAM	MrgX1 antagonist	RGS4 inh	MrgX1 ag	RGS4 act	RGS4 inh valid	M3R Ca ctr	M3R basal Ca ctr
CCOC(=O)c1cc2c(ccn2-c2ccc(F)cc2)n1CC(=O)N(CC)CC	i	i	i	i	i	.	.	.
COc1ccc(/C(C)=N/NC(=O)CNC(=O)C(c2ccccc2)c2ccccc2)c(OC)c1	i	i	i	i	i	.	.	.
CCOc1cc(/C=C2\COc3ccccc3C2=O)cc(Br)c1OCC(=O)N(C)C	i	i	8.35*	i	i	27.0%*	i	i
CCN1C(=O)[C@H]2[C@@H](c3ccc(Cl)cc3)N3C(=O)CN(CC4CC4)C(=O)[C@@]3(Cc3ccccc3)[C@H]2C1=O	i	i	i	i	i	.	.	.
CC(C)[C@H](NC(=O)c1ccccc1Cl)C(=O)OCc1cc([N+](=O)[O-])cc2c1OCOC2	i	i	i	i	i	.	.	.
Cc1ccc(Nc2nc(N)nc(CN3CCN(Cc4ccc5c(c4)OCO5)CC3)n2)cc1C	.	.	i	.	i	i	i	i
CCOC(=O)c1c(NC(=O)CSc2nc3cc(Cl)ccc3c(=O)n2Cc2ccco2)sc(C(=O)N(C)C)c1C	i	i	i	i	i	.	.	.
Cc1cc([N+](=O)[O-])nn1CC(=O)N1c2ccccc2CC1C (configuration not stated)	i	i	i	i	i	.	.	.
Cn1c(SCC(=O)Nc2ccc(C(N)=O)cc2)nc2c(c1=O)SCC2	i	i	i	i	i	.	.	.
OCCN1CCN(c2nc(-c3ccccc3)nc3c2oc2ccccc23)CC1	i	i	i	i	i	.	.	.
CN1/C(=C/C2CC(=O)N(c3ccc([N+](=O)[O-])cc3)C2=O)C(C)(C)c2ccccc21 (configuration not stated)	i	i	i	i	i	.	.	.
